Results published in paper PMC9303630 (Journal of Clinical Pharmacology, 2021).
“Also recorded” adds a separate entry of the source. Marks after values point to notes of the source that are not given here.

Assays:
[1] = Phase 1 open-label single-dose hepatic impairment PK study of ipatasertib; format: in vivo, human; conditions: for tlast: 100 mg ipatasertib single oral, median (min-max); for AUC0‐∞, Test/Reference geometric mean ratio / Cmax, Test/Reference geometric mean ratio: (90%CI) where printed
Procedure, shortened: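 Open-label, parallel-group design: subjects with mild, moderate or severe hepatic impairment (Child-Pugh or NCI-ODWG) vs matched normal-function controls. Single oral 100 mg dose with 240 mL water after ≥8 h fast, then fasting ≥4 h. Plasma was sampled predose to day 15 for parent and M1, assayed with stable-labeled internal standards. Log-transformed AUC0‐∞ and Cmax were compared test vs reference with back-transformed geometric mean ratios and 90% CIs.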

[2] = Safety and tolerability in the hepatic impairment study; format: in vivo, human
[3] = cited from earlier work
[4] = radiolabeled ipatasertib; ref data on file; cited from earlier work
[5] = 100-mg dose of ipatasertib coadministered with itraconazole; cited from earlier work
[6] = not assessed in this study; cited from earlier work
[7] = once daily; combination setting; patients with solid tumors; cited from earlier work
[8] = system: P‐glycoprotein (P‐gp); conditions: cited from earlier work
[9] = system: CYP3A4; conditions: cited from earlier work
[10] = cited from earlier work; remark: listed apart in the source
[11] = Mild vs normal, Child-Pugh, listed as ipatasertib
[12] = Mild vs normal, NCI-ODWG, listed as ipatasertib
[13] = Moderate vs normal, Child-Pugh, listed as ipatasertib
[14] = Moderate vs normal, NCI-ODWG, listed as ipatasertib
[15] = Severe vs normal, Child-Pugh, listed as ipatasertib
[16] = Severe vs normal, NCI-ODWG, listed as ipatasertib
[17] = moderate or severe hepatic impairment, either method of classification

CC(C)NC[C@@H](C(=O)N1CCN(c2ncnc3c2[C@H](C)C[C@H]3O)CC1)c1ccc(Cl)cc1 [Ipatasertib]
tlast ([1]; Child-Pugh, Healthy (N = 13)): 120.0 (72.0‐120.4) h
tlast ([1]; Child-Pugh, Mild (N = 8)): 120.0 (48.0‐168.0) h
tlast ([1]; Child-Pugh, Moderate (N = 8)): 216.0 (146.5‐334.5) ^b h
tlast ([1]; Child-Pugh, Severe (N = 7)): 192.2 (167.7‐336.0) ^c h
tlast ([1]; NCI-ODWG, Healthy (N = 21)): 120.0 (48.0‐240.0) h
tlast ([1]; NCI-ODWG, Mild (N = 5)): 144.1 (96.0‐168.0)^c h
tlast ([1]; NCI-ODWG, Moderate (N = 5)): 240.8 (168.0‐334.5)^c h
tlast ([1]; NCI-ODWG, Severe (N = 5)): 216.4 (167.7‐336.0) h
systemic exposure compared to normal hepatic function ([1]; Child-Pugh mild hepatic impairment): comparable; also recorded: no appreciable difference
apparent plasma clearance lower than normal hepatic function ([1]; Child-Pugh moderate): ≈ 2.5 fold
apparent volume of distribution lower than normal hepatic function ([1]; Child-Pugh moderate): ~1.6 fold
mean elimination t1/2 longer than normal hepatic function ([1]; Child-Pugh moderate): ≈ 1.7 fold
increase in systemic exposure (AUC0‐∞) compared to normal hepatic function ([1]; Child-Pugh moderate hepatic impairment): ≈ 2 fold
apparent plasma clearance lower than normal hepatic function ([1]; Child-Pugh severe): ≈ 2.9 fold
apparent volume of distribution lower than normal hepatic function ([1]; Child-Pugh severe): ~2.1 fold
mean elimination t1/2 longer than normal hepatic function ([1]; Child-Pugh severe): ~1.5 fold
increase in systemic exposure (AUC0‐∞) compared to normal hepatic function ([1]; Child-Pugh severe hepatic impairment): ~3 fold
AUC0‐∞, Test/Reference geometric mean ratio ([1]; Mild vs normal, Child-Pugh): 89.5%
Cmax, Test/Reference geometric mean ratio ([1]; Mild vs normal, Child-Pugh): 98.6%
AUC0‐∞, Test/Reference geometric mean ratio [1, 11]: 89.5 (65.1‐123.2) %
Cmax, Test/Reference geometric mean ratio [1, 11]: 98.6 (52.8‐184.0) %
AUC0‐∞, Test/Reference geometric mean ratio ([1]; Mild vs normal, NCI-ODWG): 153.6%
Cmax, Test/Reference geometric mean ratio ([1]; Mild vs normal, NCI-ODWG): 101.1%
AUC0‐∞, Test/Reference geometric mean ratio [1, 12]: 153.6 (87.7‐269.2) %
Cmax, Test/Reference geometric mean ratio [1, 12]: 101.1 (35.9‐284.8) %
AUC0‐∞, Test/Reference geometric mean ratio ([1]; Moderate vs normal, Child-Pugh): 261.5%
Cmax, Test/Reference geometric mean ratio ([1]; Moderate vs normal, Child-Pugh): 184.1%
AUC0‐∞, Test/Reference geometric mean ratio [1, 13]: 261.5 (191.2‐357.5) %
Cmax, Test/Reference geometric mean ratio [1, 13]: 184.1 (112.2‐302.0) %
AUC0‐∞, Test/Reference geometric mean ratio ([1]; Moderate vs normal, NCI-ODWG): 339.1%
Cmax, Test/Reference geometric mean ratio ([1]; Moderate vs normal, NCI-ODWG): 198.1%
AUC0‐∞, Test/Reference geometric mean ratio [1, 14]: 339.1 (241.7‐475.6) %
Cmax, Test/Reference geometric mean ratio [1, 14]: 198.1 (109.5‐358.4) %
AUC0‐∞ higher than normal hepatic function ([1]; NCI-ODWG mild): ≈ 1.5 fold
Cmax compared to normal hepatic function ([1]; NCI-ODWG mild): similar
AUC0‐∞, Test/Reference geometric mean ratio ([1]; Severe vs normal, Child-Pugh): 298.1%
Cmax, Test/Reference geometric mean ratio ([1]; Severe vs normal, Child-Pugh): 163.8%
AUC0‐∞, Test/Reference geometric mean ratio [1, 15]: 298.1 (228.4‐389.0) %
Cmax, Test/Reference geometric mean ratio [1, 15]: 163.8 (86.4‐310.3) %
AUC0‐∞, Test/Reference geometric mean ratio ([1]; Severe vs normal, NCI-ODWG): 267.0%
Cmax, Test/Reference geometric mean ratio ([1]; Severe vs normal, NCI-ODWG): 155.2%
AUC0‐∞, Test/Reference geometric mean ratio [1, 16]: 267.0 (195.6‐364.3) %
Cmax, Test/Reference geometric mean ratio [1, 16]: 155.2 (70.7‐340.9) %
Tmax ([1]; human, plasma, po, 100 mg, median tmax, across all the groups, single oral 100-mg dose, Child-Pugh): 30 to 60 min
AUC0‐∞ increase compared to normal hepatic function [1, 17]: ~3 fold
Cmax increase compared to normal hepatic function [1, 17]: ≈ 2 fold
total AEs reported ([2]; all 36 subjects): 12 AEs
discontinuation due to AEs ([2]; in vivo): no subjects were discontinued
AEs reported ([2]; mild hepatic impairment): 3 AEs
subjects with AEs ([2]; mild hepatic impairment): 2 subjects
AEs reported ([2]; moderate hepatic impairment): 3 AEs
subjects with AEs ([2]; moderate hepatic impairment): 3 subjects
AEs reported ([2]; normal hepatic function): 1 AE
subjects with AEs ([2]; normal hepatic function): 1 subject
AE of orthostatic hypotension assessed as severe (grade 3) ([2]; one subject with moderate hepatic impairment): 1 AE
AEs reported ([2]; severe hepatic impairment): 5 AEs
subjects with AEs ([2]; severe hepatic impairment): 3 subjects
overall safety and tolerability ([2]; single oral dose of 100 mg, normal hepatic function and hepatic impairment): generally safe and well tolerated
median half‐life (t1/2) ([3]; 400-mg dose in patients): ≈ 45 hours
dose proportionality ([3]; single dose, doses of 100 to 800 mg, dose escalation study): close to dose proportionality
parent drug eliminated in urine [4]: ≈ 8%
total administered dose eliminated in urine [4]: ≈ 19%
increase of ipatasertib exposures with itraconazole [5]: ≈ 5 fold
overall mean percentage unbound in human plasma [6]: 63.6%
maximum tolerated dose [7]: 400 mg
substrate of P‐glycoprotein (P‐gp) [8]: substrate
substrate of CYP3A4 [9]: sensitive substrate

O=C(c1ccc(F)c(F)c1Nc1ccc(I)cc1F)N1CC(O)([C@@H]2CCCCN2)C1 [cobimetinib]
exposure in subjects with normal and mildly impaired hepatic function [10]: comparable exposure

COc1cc2ncnc(Nc3ccc(F)c(Cl)c3)c2cc1NC(=O)/C=C/CN1CCCCC1 [dacomitinib]
exposure in subjects with normal and mildly impaired hepatic function [10]: comparable exposure

CCN(CC)CCNC(=O)c1c(C)[nH]c(/C=C2\C(=O)Nc3ccc(F)cc32)c1C [sunitinib]
exposure in subjects with normal and mildly impaired hepatic function [10]: comparable exposure

CC1(C)CCC(CN2CCN(c3ccc(C(=O)NS(=O)(=O)c4ccc(NCC5CCOCC5)c([N+](=O)[O-])c4)c(Oc4cnc5[nH]ccc5c4)c3)CC2)=C(c2ccc(Cl)cc2)C1 [venetoclax]
exposure in subjects with normal and mildly impaired hepatic function [10]: comparable exposure
